Experimental data: ChEMBL document CHEMBL4513216, “Probing the Open Global Health Chemical Diversity Library for Multistage-Active Starting Points for Next-Generation Antimalarials” (ACS Infect Dis, 2020)

Test: Toxicity liver stage against HepG2, at 10uM
Format: cell-based
Design: test concentration 10 uM, cell line HepG2-A16-CD81EGFP
Details: human, HepG2-A16-CD81EGFP cells; read-out: INHIBITION
Summary of the method: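 Uninfected HepG2-A16-CD81EGFP cells, 3 × 10^3 per well, 1536-well, plated on prespotted compound at 10 μM final, parasite-free screening media added to match infected plates; puromycin 10 μM positive, DMSO 0.5% negative; run in parallel with 48 h PbLuc assay at 37 °C, 5% CO2; viability by CellTiter-Glo luminescence, normalized to controls.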

SMILES | cytotoxicity at 10 µM [%]
COCCNC(=O)[C@H]1CN2CCC1C[C@@H]2Cn1cc(C(C)(C)C)nn1 (stereo not given in full) | 7.95
CC(C)(O)c1cc(CC2(NCC3CCCCC3)COC2)no1 | 0.0962
COc1ccccc1C(=O)N1CC(=O)N(Cc2ccco2)CC(O)C1 (stereo not given) | 4.45
COC(=O)c1cc2c(=O)n(C3CC3)ccc2nc1C | -47
Cc1ccc(C)c(S(=O)(=O)NCCOc2ccc3nnc(C)n3n2)c1 | -11.3
O=C(Cc1ccc(F)cc1)NCCc1ccoc1 | -10.5
COC(=O)c1ccc(S(=O)(=O)N2CCC(Oc3cccnn3)CC2)cc1 | -4.83
O=C(NCc1cccs1)NCC1(O)CCc2ccccc2C1 (stereo not given) | -13.8
CCS(=O)(=O)N1Cc2c(Cn3ccnc3)nn(C)c2C1 | -2.85
O=C(Nc1ccc(Cl)cc1)c1nn(C2CCS(=O)(=O)C2)c2c1CCCC2 (stereo not given) | 2.96
O=C(CC1Cn2ncnc2NC1=O)Nc1ccc(F)c(F)c1 (stereo not given) | 2.02
O=C(CSC1CCc2ccccc2NC1=O)NCc1ccccc1 (stereo not given) | 6.37
NC(=O)c1ccc(NC(=O)Cn2cc(-c3ccccc3)ncc2=O)cc1 | 4.6
O=C(Cc1csc(-c2ccc(Cl)cc2)n1)NC(C(=O)O)c1ccccc1 (stereo not given) | 4.91
COc1cc(OC)c(C2SCC(=O)Nc3n[nH]cc32)cc1OC (stereo not given) | -6.08
O=C(O)C1CCCN1c1nc(-c2ccc(Cl)cc2)cc(C(F)(F)F)n1 (stereo not given) | 30.1
Cc1cc(C)nc(C2CCN(C(=O)CO)CC2)n1 | 2.53
O=S(=O)(N1CCCC1)N1CC(c2ccnc(Nc3ccccn3)n2)C1 | 11.8
COCCN1CCC1c1cc(N)nc(C)n1 (stereo not given) | 7.75
CCN(CCCc1ccccc1)CC1(C)Cc2c(N)nc(N)nc2O1 (stereo not given) | 0.822
CN1CCCC1c1cncc(C(=O)NCCN2CCCCC2)n1 (stereo not given) | 0.388
CC(C)c1nnc(CCC(=O)N2CCCC(c3cnccn3)C2)o1 (stereo not given) | 1.88

SMILES | cytotoxicity at 10 µM [%]
CC(=O)N1CCC(Cc2cnc(Nc3cc(C)on3)cn2)CC1 | 3.48
O=C(C1CC1)N1CCC(O)(CN2CCN(c3ccccc3)CC2)C1 (stereo not given) | -3.3
CN(C)CCN(C)C(=O)Cn1cccc2cc(-c3ccc(F)cc3)nc1-2 | -24.4
COc1ccc(F)cc1-c1ccccc1CC1(C(=O)O)CCOCC1 | 5.57
CCC(=O)N1CCC(Cc2ccccc2-c2cccc(C)c2)(C(N)=O)C1 (stereo not given) | -27.5
Cc1noc(C)c1-c1cncc(C2CCCN2Cc2cn(C)cn2)n1 (stereo not given) | -20.4
Cc1cc(N2CCCC2c2nccnc2C)ncn1 (stereo not given) | -20.8
CC(=O)N1CCC(c2nccnc2-c2ccc(F)c(F)c2)CC1 | -19.1
Nc1nc2nc(C3CCCN(C(=O)c4cnccn4)C3)ccc2s1 (stereo not given) | -16
Cc1nc(C)n(CC2CCCN(c3ccnc(-c4ccccc4)n3)C2)n1 (stereo not given) | 39.4
CCCn1cnc(S(=O)(=O)Nc2cccnc2-n2cccn2)c1 | 15.4
CN(Cc1ccsc1)C(=O)c1nc(N2CCCCC2)ncc1Cl | -27.4
CCC(CNC(=O)COC)Oc1cccc(F)c1 (stereo not given) | -44.6
CN(Cc1ncnn1C)C(=O)CCn1ccc2ccccc21 | 1.16
CC(C)(C)c1noc(CN2CCCc3cc(OC(F)(F)F)ccc32)n1 | -0.813
Cc1cc(NC(=O)CNC(C)(C)c2nc(C)c(C)s2)no1 | 13.3
COc1ncccc1CNCc1c(C(C)C)nn(C)c1OC | -1.68
Cc1ccc(C(=O)NCC(O)c2ccc(F)c(F)c2)c(=O)[nH]1 (stereo not given) | -3.09
Cc1n[nH]c(C2CN(C(=O)c3coc(Br)c3)CCO2)n1 (stereo not given) | -11.3
O=C(NCC1CC1)C1CSCN1S(=O)(=O)c1ccccc1F (stereo not given) | 5.02
CCN(C(=O)CN1CCC(c2cc3ccccc3[nH]2)CC1)C1CC1 | 0.99
CCc1nc(CC(=O)N2CCC(C(=O)N(CC)CC)CC2)cs1 | -1.42

SMILES | cytotoxicity at 10 µM [%]
CCN(C(=O)C(C)S(=O)(=O)Cc1nc(C)no1)c1ccccc1 (stereo not given) | 4.03
O=C(Nc1cccc(OCC(F)F)n1)c1ccncc1 | -6.02
CC(CO)NC(=O)c1ccc(NCc2cc(C#N)ccc2F)cc1 (stereo not given) | 1.98
COc1cc(Cl)c(C)cc1NC(=O)CNc1ccn(CC(N)=O)n1 | 9.8
CC(C)C(NC(=O)c1ccccc1F)C(=O)Nc1cnn(C)c1 (stereo not given) | -7.58
Cc1ccc(CNC(=O)c2oc3ccccc3c2CN(C)C)n1C | 0.521
N#Cc1cc(NC(=O)C2CC=CC2)ccc1N1CCC(O)CC1 | -9.29
Cc1ccc(F)cc1S(=O)(=O)N(C)CC(N)=O | -12.6
CCCNC(=O)COc1ccc(C)cn1 | -14.5
CN(C)C(=O)c1cccc(NC(=O)N(CCO)Cc2ccsc2)c1 | -13.4
CN1CCC2(CC1)CN(C(=O)c1cccnc1)c1ccc(Cl)cc12 | -109
COC[C@@H]1CC[C@H]2[C@H](CCN2S(=O)(=O)c2ccc(F)cc2)O1 | -2.76
CCn1cc(CN2CCCn3nc(CNS(C)(=O)=O)cc3C2)c(C)n1 | 4.06
CO[C@@H]1c2ccccc2C2(CCN(C(=O)CNC(=O)C(C)C)CC2)[C@H]1O | -3.26
Cc1cc(C)n(CCN(C)Cc2c[nH]nc2-c2ccc3c(c2)OCO3)n1 | 0.562
Cc1nc[nH]c1C(=O)NCc1cccnc1N(C)C1CCCCC1 | -4.12
O=C(O)CC[C@@H]1CN(c2ncnc3[nH]ccc23)CC[C@@H]1N1CCOCC1 | -15.8
O=C(c1ncoc1C1CC1)N1CCN(CCOc2ccccc2)CC1 | -6.93
COc1ccc(-c2noc(Cn3cnc(C)c3)n2)c(OC)c1OC | -13.2
COc1ccc(C(=O)NC2CC2)c(OC2CCN(CC3CC3)CC2)c1 | -1.47
NC(=O)c1cc2c(nc1-c1ccc3c(c1)OCCO3)CCC2 | -1.88
CC(N)C(=O)N1CCC(Oc2cccc(C(F)(F)F)c2)CC1 (stereo not given) | -8.54

SMILES | cytotoxicity at 10 µM [%]
CNC(=O)CCCNc1cc(C)nc2cc(C)nn12 | -5.97
N#CC1(C(=O)N2C[C@H](Nc3ccnc(N)n3)[C@@H](C3CC3)C2)CCOCC1 | -1.2
NCCc1cccc(CN2CCN(c3ccccc3)C(=O)C2)c1 | 3.47
CCn1cc(Cn2cc(-c3cccc(C(C)N(C)C)c3)nn2)cn1 (stereo not given) | -6.97
CN(C)CCNC(=O)CCC1CCN(C(=O)c2ccc(O)cn2)CC1 | 1.23
CCc1cn[nH]c1C1CCN(c2cc(C)c3cc(OC)ccc3n2)CC1 | 1.93
O=C(NCc1cn2cccnc2n1)C1CC(=O)N(Cc2cccnc2)C1 (stereo not given) | -3.23
CSCCC(=O)N(C/C=C/c1ccccc1)CCO | -4.47
COc1ccc([C@@H]2CN(C(=O)CCn3cccn3)C[C@H]2NC(C)=O)cc1 | 7.18
CCN(CC)Cc1cc(C(=O)N2CCCC(O)(CO)C2)c(C)o1 (stereo not given) | 7.87
CC(c1cccs1)N(C)C(=O)c1cc(CN(C)Cc2ccccc2)on1 (stereo not given) | 5.44
CC(C)(O)CCc1ccc(C(=O)N2CCN(CC3CCCC3)CC2)cc1 | 12.4
O=S(=O)(c1cc(F)ccc1F)N1CCCC1c1ccco1 (stereo not given) | 11.2
Cc1ccccc1[C@@H]1CN(C(=O)c2ccc3[nH]nnc3c2)C[C@H]1C(=O)O | -7.21
Cc1nc(C(=O)N2CCc3c(nc(-c4ccncc4)[nH]c3=O)C2)cs1 | -6.37
CCc1ccc(CN2CCCC(CO)(CCOC)C2)cc1 (stereo not given) | -0.26
CCCn1nc(C2CCNCC2)n(Cc2ccccc2)c1=O | -12.9
O=C(c1cnco1)N1CCCC(Cc2nccs2)C1 (stereo not given) | 4.84
Cc1nc(C2CCCN2Cc2nc(C3CC3)no2)no1 (stereo not given) | -12.7
Cc1nc(C2CCCN2CCS(C)(=O)=O)no1 (stereo not given) | -5.07
CCOc1ccccc1C(CC(=O)Nc1ccncc1)NC(C)=O (stereo not given) | -12.6
CN(C)S(=O)(=O)c1ccc(CN2CCCC2CO)o1 (stereo not given) | -6.88

SMILES | cytotoxicity at 10 µM [%]
COc1ncccc1CNC(=O)NCCNC(=O)c1ccco1 | -0.313
Cc1ccc(C(O)CNCCn2cccn2)cc1C (stereo not given) | -6.11
Cc1cnn(CCNCc2ccccc2Oc2cccnc2)c1 | 6.33
Cc1cnn(CCC(=O)N2CCCN(c3ncccc3C#N)CC2)c1 | 4.11
Cn1ccnc1CN1CCN(CC(O)c2ccco2)CC1 (stereo not given) | 2.38
CCOc1ccc(CC(CNC(=O)c2occc2C)C(N)=O)cc1 (stereo not given) | 5.17
c1nc(N2CCOCC2)ncc1-c1cncn1CCCN1CCCCC1 | -7.08
Fc1ccccc1CNc1ccnc(C2CCNCC2)c1 | 8.88
Cc1nc(N)c2ccc(C3CCCN3)nc2n1 (stereo not given) | 3.67
CC(=O)N1CCOCC2(CN(Cc3ccc(C)o3)CCO2)C1 (stereo not given) | 6.41
O=C1[C@H]2CN(Cc3cccs3)C[C@H]2CN1c1cncnc1 | -13.8
CN(C)CCN1CCOCC2(C1)CN(Cc1ccco1)CCO2 (stereo not given) | -111
O=C(NC1CC1)[C@@H]1CCO[C@@H]2CCN(C3CCOCC3)C[C@@H]21 | -9.87
c1cn(-c2cnc(C3CCNCC3)cn2)cn1 | -5.72
c1cnc(N2CCOCC3(CCCN(CC4CC4)C3)C2)cn1 (stereo not given) | -15.8
COc1cc(N2CCC[C@]3(C(=O)O)CN(C(C)C)C[C@@H]3C2)ncn1 | 4.14
C[C@@H]1C(=O)NC[C@H]2CN(CCc3ccccc3)C[C@H]21 | 5.45
O=S(=O)(C1CC1)N1CCC2(CC1)CC(Oc1cccnc1)CO2 (stereo not given) | -2.27
CN(C)C(=O)N1C[C@H]2CC[C@@H](C1)N(C(=O)c1cccc(N(C)C)c1)C2 | 0.502
O=C(CC(F)(F)F)N1C[C@H]2CC[C@@H](C1)N(Cc1ccccc1)C2=O | 7.71
c1ccc(COC2C[C@@H]3CN(Cc4cccnc4)C[C@@H]3C2)cc1 (stereo not given in full) | 2.92
COCCN1C[C@@H]2CC[C@H]1CN(C(=O)CCn1cc(Cl)cn1)C2 | 7.62
